# Test results reported in ChEMBL document CHEMBL1153517, “Synthesis and biological evaluation of imidazole thioacetanilides as novel non-nucleoside HIV-1 reverse transcriptase inhibitors” (Bioorg Med Chem, 2009).
# System: not listed separately
# Assay: Selectivity index, ratio of CC50 for human MT4 cells to EC50 for HIV2 ROD
# Format: toxicity, cell-based
# Conditions: MT4 cells, read-out: Ratio CC50/EC50; call rule not given here
# Outline: (§1)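 Ratio of CC₅₀ to EC₅₀. Both come from a 5-day MTT assay in MT-4 cells, using parallel mock-infected wells and wells infected with the named virus strain (100–300 CCID₅₀), with serial fivefold compound dilutions in triplicate.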
row,Structure (SMILES),selectivity ratio
1,O=C(CSc1nccn1-c1cccc2ccccc12)Nc1ccccc1Cl,< 1

# Same assay, conditions: mt4
row,Structure (SMILES),Ratio CC50/EC50
1,COc1ccc(-n2ccnc2SCC(=O)Nc2ccccc2Br)cc1,Not Active
2,COc1ccc(-n2ccnc2SCC(=O)Nc2ccccc2F)cc1,Not Active
3,COc1ccc(-n2ccnc2SCC(=O)Nc2ccccc2Cl)cc1,Not Active
4,O=C(CSc1nccn1-c1ccc(Cl)cc1)Nc1ccccc1Br,Not Active
5,COc1ccc(-n2ccnc2SCC(=O)Nc2ccccc2C)cc1,Not Active
6,O=C(CSc1nccn1-c1ccc(Cl)cc1)Nc1ccccc1[N+](=O)[O-],Not Active
7,O=C(CSc1nccn1-c1ccc(Cl)cc1)Nc1ccccc1F,Not Active
8,O=C(CSc1nccn1-c1ccc(Cl)cc1)Nc1ccccc1Cl,Not Active

# System: Human immunodeficiency virus 1
# Assay: Antiviral activity against wild type HIV1 by MTT assay
# Format: functional, organism-based
# Conditions: not given
Structure (SMILES),EC50 [nM],IC50 [nM]
Cc1ccc(NC(=O)CSc2nnc(C)n2-c2ccccc2)c(Br)c1,100,
Cc1cc(C)c(-n2nnnc2SCC(=O)Nc2ccccc2Cl)c(C)c1,,5

# System: Human immunodeficiency virus 1
# Assay: Antiviral activity against […] HIV1 bearing reverse transcriptase K103/Y181C mutation by MTT assay
# Format: functional, organism-based
# Conditions: not given
row,Structure (SMILES),EC50 [nM]
1,Cc1ccc(NC(=O)CSc2nnc(C)n2-c2ccccc2)c(Br)c1,1300

# System: Human immunodeficiency virus 1
# Assay: Antiviral activity against HIV1 3B infected in human MT4 cells assessed as virus-induced cytopathic effect by MTT assay
# Format: functional, organism-based
# Conditions: Human immunodeficiency virus 1, 3B
# Outline: (§2)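 MT-4 cells (exponentially growing, resuspended at 6 × 10⁵ cells/mL) are infected with HIV-1 IIIB or HIV-2 ROD stock at 100–300 CCID₅₀. Serial fivefold compound dilutions are added at the start, in triplicate wells. After 5 days, viability is read by MTT reduction at OD540, using the median OD of three wells. EC₅₀ is the concentration giving 50% protection from the viral cytopathic effect.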
row,Structure (SMILES),EC50 [µM]
1,COc1ccc(-n2ccnc2SCC(=O)Nc2ccccc2Br)cc1,≥ 18.4
2,COc1ccc(-n2ccnc2SCC(=O)Nc2ccccc2F)cc1,> 42
3,COc1ccc(-n2ccnc2SCC(=O)Nc2ccccc2Cl)cc1,32.3
4,O=C(CSc1nccn1-c1ccc(Cl)cc1)Nc1ccccc1Br,15.8
5,COc1ccc(-n2ccnc2SCC(=O)Nc2ccccc2C)cc1,155
6,O=C(CSc1nccn1-c1ccc(Cl)cc1)Nc1ccccc1[N+](=O)[O-],4.86
7,O=C(CSc1nccn1-c1ccc(Cl)cc1)Nc1ccccc1F,43.8
8,O=C(CSc1nccn1-c1ccc(Cl)cc1)Nc1ccccc1Cl,≥ 11.7
9,O=C(CSc1nccn1-c1cccc2ccccc12)Nc1ccccc1Cl,0.2

# System: Human immunodeficiency virus 2
# Assay: Antiviral activity against HIV2 ROD infected in human MT4 cells assessed as virus-induced cytopathic effect by MTT assay
# Format: functional, organism-based
# Conditions: Human immunodeficiency virus 2, ISOLATE ROD
# Outline: as §2
row,Structure (SMILES),EC50 [µM]
1,COc1ccc(-n2ccnc2SCC(=O)Nc2ccccc2Br)cc1,> 299
2,COc1ccc(-n2ccnc2SCC(=O)Nc2ccccc2F)cc1,> 42
3,COc1ccc(-n2ccnc2SCC(=O)Nc2ccccc2Cl)cc1,> 334
4,O=C(CSc1nccn1-c1ccc(Cl)cc1)Nc1ccccc1Br,> 296
5,COc1ccc(-n2ccnc2SCC(=O)Nc2ccccc2C)cc1,> 354
6,O=C(CSc1nccn1-c1ccc(Cl)cc1)Nc1ccccc1[N+](=O)[O-],> 321
7,O=C(CSc1nccn1-c1ccc(Cl)cc1)Nc1ccccc1F,> 345
8,O=C(CSc1nccn1-c1ccc(Cl)cc1)Nc1ccccc1Cl,> 330
9,O=C(CSc1nccn1-c1cccc2ccccc12)Nc1ccccc1Cl,> 35.2

# System: not listed separately
# Assay: Cytotoxicity against human MT4 cells by MTT assay
# Format: cell-based
# Conditions: not given
# Outline: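 Mock-infected MT-4 cells (6 × 10⁵ cells/mL) are run in parallel triplicate wells with serial fivefold compound dilutions and culture medium in place of virus. After 5 days, MTT formazan is read at OD540, using the median OD of three wells. CC₅₀ is the concentration that cuts absorbance of the mock-infected control by 50%.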
row,Structure (SMILES),CC50 [µM]
1,O=C1Nc2ccc(Cl)cc2[C@@](C#CC2CC2)(C(F)(F)F)O1 [EFAVIRENZ],> 6.34
2,COc1ccc(-n2ccnc2SCC(=O)Nc2ccccc2Br)cc1,> 299
3,COc1ccc(-n2ccnc2SCC(=O)Nc2ccccc2F)cc1,≥ 42
4,COc1ccc(-n2ccnc2SCC(=O)Nc2ccccc2Cl)cc1,> 334
5,O=C(CSc1nccn1-c1ccc(Cl)cc1)Nc1ccccc1Br,> 300
6,COc1ccc(-n2ccnc2SCC(=O)Nc2ccccc2C)cc1,> 354
7,Cc1ccnc2c1NC(=O)c1cccnc1N2C1CC1 [NEVIRAPINE],> 15
8,O=C(CSc1nccn1-c1ccc(Cl)cc1)Nc1ccccc1[N+](=O)[O-],> 321
9,O=C(CSc1nccn1-c1ccc(Cl)cc1)Nc1ccccc1F,> 345
10,O=C(CSc1nccn1-c1ccc(Cl)cc1)Nc1ccccc1Cl,> 330
11,CC(C)Nc1cccnc1N1CCN(C(=O)c2cc3cc(NS(C)(=O)=O)ccc3[nH]2)CC1 [DELAVIRDINE],> 3.83
12,Cc1cn([C@H]2C[C@H](N=[N+]=[N-])[C@@H](CO)O2)c(=O)[nH]c1=O [ZIDOVUDINE],> 93.5
13,O=C(CSc1nccn1-c1cccc2ccccc12)Nc1ccccc1Cl,35.2

# System: not listed separately
# Assay: Selectivity index, ratio of CC50 for human MT4 cells to EC50 for HIV1 3B
# Format: toxicity, cell-based
# Conditions: MT4 cells, read-out: Ratio CC50/EC50
# Outline: as §1
row,Structure (SMILES),selectivity ratio
1,O=C1Nc2ccc(Cl)cc2[C@@](C#CC2CC2)(C(F)(F)F)O1 [EFAVIRENZ],> 1430
2,COc1ccc(-n2ccnc2SCC(=O)Nc2ccccc2Cl)cc1,> 10
3,O=C(CSc1nccn1-c1ccc(Cl)cc1)Nc1ccccc1Br,> 19
4,COc1ccc(-n2ccnc2SCC(=O)Nc2ccccc2C)cc1,> 2
5,O=C(CSc1nccn1-c1ccc(Cl)cc1)Nc1ccccc1[N+](=O)[O-],> 66
6,O=C(CSc1nccn1-c1ccc(Cl)cc1)Nc1ccccc1F,> 8
7,CC(C)Nc1cccnc1N1CCN(C(=O)c2cc3cc(NS(C)(=O)=O)ccc3[nH]2)CC1 [DELAVIRDINE],> 12
8,Cc1cn([C@H]2C[C@H](N=[N+]=[N-])[C@@H](CO)O2)c(=O)[nH]c1=O [ZIDOVUDINE],> 6190
9,O=C(CSc1nccn1-c1cccc2ccccc12)Nc1ccccc1Cl,170

# Same assay, conditions: mt4
row,Structure (SMILES),Ratio CC50/EC50
1,COc1ccc(-n2ccnc2SCC(=O)Nc2ccccc2F)cc1,Not Active
2,O=C(CSc1nccn1-c1ccc(Cl)cc1)Nc1ccccc1Cl,Not Active
